In ChEMBL document CHEMBL1147705, “Imidazolylpyrimidine based CXCR2 chemokine receptor antagonists” (Bioorg Med Chem Lett, 2006):

What was measured:
[1] = target: T1, C-X-C chemokine receptor type 2 (Homo sapiens, UniProt P25025); experiment: Binding affinity to human CXCR2 receptor transfected in CHO cell; assay type: cell-based
T1 sequence (P25025 whole entry): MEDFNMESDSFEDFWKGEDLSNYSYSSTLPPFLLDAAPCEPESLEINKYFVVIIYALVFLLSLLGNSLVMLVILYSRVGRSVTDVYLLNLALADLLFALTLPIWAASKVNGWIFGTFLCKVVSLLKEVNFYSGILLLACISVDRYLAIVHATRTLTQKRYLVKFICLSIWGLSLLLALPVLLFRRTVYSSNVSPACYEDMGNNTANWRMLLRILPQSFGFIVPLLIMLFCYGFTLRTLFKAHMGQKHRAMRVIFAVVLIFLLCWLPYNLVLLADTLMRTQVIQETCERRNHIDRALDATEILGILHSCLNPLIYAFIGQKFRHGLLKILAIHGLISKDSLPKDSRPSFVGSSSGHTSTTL

[2] = Stability in rat liver microsome at 10 uM after 30 min; assay type: ADME; conditions: liver microsomes, read-out: Stability
Outline: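 Compound at 10 µM incubated with rat liver microsomal enzyme (300 nM) for 30 min at 37 °C; percent of parent remaining after 30 min quantified by LC. Values are means of at least two experiments, standard deviation <±30%.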

[3] = Cmax in dog at 4 umol/kg, po; assay type: ADME, organism-based, Canis lupus familiaris; parameters: dose 4 umol/kg, route oral; conditions: in vivo
[4] = Oral bioavailability in dog at 2 umol/kg, iv and 4 umol/kg, po; assay type: ADME, organism-based, Canis lupus familiaris; conditions: in vivo
[5] = Oral bioavailability in rat at […], iv and po; assay type: ADME, organism-based; conditions: in vivo
[6] = Half life in rat at 4 umol/kg, iv and po; assay type: ADME, organism-based; conditions: in vivo
Outline: (§1)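 Rats (n = 3) dosed 4 µmol/kg by iv and po routes; plasma pharmacokinetic profile followed after each route to derive the parameters.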

[7] = Clearance in rat at 4 umol/kg, iv and po; assay type: ADME, organism-based; conditions: in vivo; outline: as §1
[8] = Volume of distribution in rat at 4 umol/kg, iv and po; assay type: ADME, organism-based; conditions: in vivo, read-out: Vdss; outline: as §1
[9] = AUC (infinity) in rat at 4 umol/kg, po; assay type: ADME, organism-based; parameters: dose 4 umol/kg, route oral, time infinity; conditions: plasma; outline: as §1
[10] = Cmax in rat at 4 umol/kg, po; assay type: ADME, organism-based; parameters: dose 4 umol/kg, route oral; conditions: in vivo; outline: as §1
[11] = Half life in dog at 2 umol/kg, iv and 4 umol/kg, po; assay type: ADME, organism-based, Canis lupus familiaris; conditions: in vivo
[12] = Clearance in dog at 2 umol/kg, iv and 4 umol/kg, po; assay type: ADME, organism-based, Canis lupus familiaris; conditions: in vivo
[13] = Volume of distribution in dog at 2 umol/kg, iv and 4 umol/kg, po; assay type: ADME, organism-based, Canis lupus familiaris; conditions: in vivo, read-out: Vdss
[14] = AUC (infinity) in dog at 4 umol/kg, po; assay type: ADME, organism-based, Canis lupus familiaris; parameters: dose 4 umol/kg, route oral, time infinity; conditions: plasma

| Structure (SMILES) | Ki [1] [nM] | remaining at 0.5 h, 10 µM [2] [%] | further results |
| --- | --- | --- | --- |
| CCCCc1cc(N[C@@H](CC(C)C)C(=O)NCCCOCC)nc(-n2cnc(-c3ccc(C(F)(F)F)cc3)c2)n1 | 14 | 80 | – |
| CCCCCCCCc1cc(N[C@@H](CC(C)C)C(=O)NCCCOCC)nc(-n2ccnc2)n1 | 120 | 36 | – |
| CCCCc1cc(N[C@@H](CC(C)C)C(=O)NCCCOCC)nc(-n2cnc(-c3ccc(C)cc3)c2)n1 | 40 | 35 | – |
| CCCCc1cc(N[C@@H](CC(C)C)C(=O)NCCCOCC)nc(-n2cnc(-c3ccc(OC)cc3)c2)n1 | 42 | 30 | – |
| CCCCc1cc(N[C@@H](CC(C)C)C(=O)NCCCOCC)nc(-n2ccnc2)n1 | 1700 | 68 | – |
| CCCCc1cc(N[C@@H](CC(C)C)C(=O)NCCCOCC)nc(-n2cnc(-c3ccc(Cl)cc3)c2)n1 | 27 | 54 | – |
| CCCc1cc(N[C@@H](CC(C)C)C(=O)NCCCOCC)nc(-n2cnc(-c3ccc(OC(F)(F)F)cc3)c2)n1 | 25 | 74 | Cmax [3]: 300 nM; bioavailability [4]: 25%; bioavailability [5]: 33%; half-life [6]: 2.7 h; clearance [7]: 9.83 mL/min/kg; Vd [8]: 1.99 L/kg; AUC(0-inf) [9]: 2.43 µM·h; Cmax [10]: 660 nM; half-life [11]: 1.1 h; clearance [12]: 12.1 mL/min/kg; Vd [13]: 2.79 L/kg; AUC(0-inf) [14]: 1.39 µM·h |
| CCCCc1cc(N[C@@H](CC(C)C)C(=O)NCCCOCC)nc(-n2cnc(C(C)(C)C)c2)n1 | 85 | 13 | – |
| CCCCc1cc(N[C@@H](CC(C)C)C(=O)NCCCOCC)nc(-n2cnc(-c3ccc([N+](=O)[O-])cc3)c2)n1 | 160 | 48 | – |
| CCOCCCNC(=O)[C@H](CC(C)C)Nc1cc(C)nc(-n2cnc(-c3ccc(OC(F)(F)F)cc3)c2)n1 | 44 | 67 | bioavailability [5]: 22% |
| CCCc1cc(N[C@@H](CC(C)C)C(=O)NCCCOCC)nc(-n2cnc(-c3ccccc3OC(F)(F)F)c2)n1 | 50 | 13 | bioavailability [5]: 5% |
| CCCCc1cc(N[C@@H](CC(C)C)C(=O)NCCCOCC)nc(-n2cncn2)n1 | > 10000 | 30 | – |
| CCOCCCNC(=O)[C@H](CC(C)C)Nc1cc(C(C)(C)C)nc(-n2ccnc2)n1 | 6000 | 83 | – |
| CCCCc1cc(N[C@@H](CC(C)C)C(=O)NCCCOCC)nc(-n2cnc(-c3ccc(F)cc3)c2)n1 | 37 | 20 | – |
| CCCCc1cc(N[C@@H](CC(C)C)C(=O)NCCCOCC)nc(-n2cnc(-c3ccc(OC(F)(F)F)cc3)c2)n1 | 17 | 66 | bioavailability [5]: 7% |
| CCCCc1cc(N[C@@H](CC(C)C)C(=O)NCCCOCC)nc(-n2cnc(-c3ccc(C#N)cc3)c2)n1 | 43 | 50 | – |
| CCCCc1cc(N[C@@H](CC(C)C)C(=O)NCCCOCC)nc(-n2ccnc2C)n1 | > 10000 | 27 | – |
| CCCCc1cc(N[C@@H](CC(C)C)C(=O)NCCCOCC)nc(-n2cnc(-c3ccc(O)cc3)c2)n1 | 32 | 65 | – |
| CCCCCCc1cc(N[C@@H](CC(C)C)C(=O)NCCCOCC)nc(-n2ccnc2)n1 | 290 | 50 | – |
| CCCCc1cc(N[C@@H](CC(C)C)C(=O)NCCCOCC)nc(-n2cnc(-c3ccccc3)c2)n1 | 100 | 2 | – |
| CCCCCCCCSc1cc(N[C@@H](CC(C)C)C(=O)NCCCOCC)nc(-n2ccnc2)n1 | 60 | 26 | – |
| CCOCCCNC(=O)[C@H](CC(C)C)Nc1ccnc(-n2cnc(-c3ccc(OC(F)(F)F)cc3)c2)n1 | 200 | 5 | bioavailability [5]: 4% |
| CCCCc1cc(N[C@@H](CC(C)C)C(=O)NCCCOCC)nc(-n2cnc(-c3ccc(N)cc3)c2)n1 | 600 | – | – |
| CCCCc1cc(N[C@@H](CC(C)C)C(=O)NCCCOCC)nc(-c2ccncc2)n1 | > 5000 | 52 | – |
| CCCc1cc(N[C@@H](CC(C)C)C(=O)NCCCOCC)nc(-n2cnc(-c3cccc(OC(F)(F)F)c3)c2)n1 | 35 | 55 | bioavailability [5]: 7% |
| CCOCCCNC(=O)[C@H](CC(C)C)Nc1cc(CC)nc(-n2cnc(-c3ccc(OC(F)(F)F)cc3)c2)n1 | 57 | 77 | bioavailability [5]: 18% |
| CCCCc1cc(N[C@@H](CC(C)C)C(=O)NCCCOCC)nc(-n2cnc(C)c2)n1 | 90 | 25 | – |
| CCCCc1cc(N[C@@H](CC(C)C)C(=O)NCCCOCC)nc(-c2cccnc2)n1 | 750 | 36 | – |
